Data set [1] deals with T1, Prolyl endopeptidase FAP (Homo sapiens, UniProt Q12884).
T1 sequence (Q12884 whole entry): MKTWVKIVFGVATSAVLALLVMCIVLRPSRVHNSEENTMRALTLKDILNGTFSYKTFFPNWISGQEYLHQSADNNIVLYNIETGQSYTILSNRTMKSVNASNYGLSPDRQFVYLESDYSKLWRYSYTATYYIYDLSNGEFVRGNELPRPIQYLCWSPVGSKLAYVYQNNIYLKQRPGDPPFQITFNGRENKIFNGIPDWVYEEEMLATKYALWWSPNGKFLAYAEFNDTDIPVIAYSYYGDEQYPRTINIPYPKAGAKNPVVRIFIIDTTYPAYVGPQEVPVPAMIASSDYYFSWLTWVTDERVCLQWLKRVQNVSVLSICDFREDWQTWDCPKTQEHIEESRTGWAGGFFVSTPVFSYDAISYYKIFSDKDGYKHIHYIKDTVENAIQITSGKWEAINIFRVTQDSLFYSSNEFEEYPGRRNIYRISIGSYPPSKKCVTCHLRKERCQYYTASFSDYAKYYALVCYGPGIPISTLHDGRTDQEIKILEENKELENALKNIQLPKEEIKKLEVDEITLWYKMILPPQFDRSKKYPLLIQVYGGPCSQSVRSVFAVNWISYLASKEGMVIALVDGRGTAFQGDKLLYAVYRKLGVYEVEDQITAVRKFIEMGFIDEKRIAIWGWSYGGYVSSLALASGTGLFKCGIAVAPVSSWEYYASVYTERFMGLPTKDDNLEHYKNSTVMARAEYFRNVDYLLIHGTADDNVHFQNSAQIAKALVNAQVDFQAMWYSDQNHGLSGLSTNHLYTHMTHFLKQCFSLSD
Description: Prodrug activation assessed as recombinant human FAP-alpha mediated 5-((3S,5R,8R,9S,10S,11S,13R,14S,17R)-3-(2-(4-aminophenyl)acetyl)-11,14-dihydroxy-10,13-dimethyl-12-oxohexadecahydro-1H-cyclopenta[a]phenanthren-17-yl)-2H-pyran-2-one formation by measuring intrinsic clearance at 40 umol/L after 6 hrs by UPLC-MS/MS analysis. To be noted: 40 µM.

In data set [2] the target is T1, Prolyl endopeptidase FAP. The data set can be described thus: Prodrug activation assessed as Vmax for recombinant human FAP-alpha mediated (S)-((3S,5R,8R,9S,10S,11S,13R,14S,17R)-11,14-dihydroxy-10,13-dimethyl-12-oxo-17-(2-oxo-2H-pyran-5-yl)hexadecahydro-1H-cyclopenta[a]phenanthren-3-yl) 2-amino-3-phenylpropanoate formation after 90 mins by UPLC-MS/MS analysis. To be noted: 1.5 h. Put shortly: (§1)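 Prodrug at 0.625–40 μmol/L incubated with rhFAPα at 0.45 μg/mL and internal standard in 0.2 mL PBS, pH 7.4, at 37 °C for 90 min. Quenched with MeCN and spun at 18 000g for 15 min; product measured by UPLC-MS/MS. S50 and Vmax fitted with an allosteric sigmoidal model; CLint = Vmax/S50. Three independent experiments.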

The target of data set [3] is T1, Prolyl endopeptidase FAP. The data set can be described thus: Prodrug activation assessed as recombinant human FAP-alpha mediated (S)-((3S,5R,8R,9S,10S,11S,13R,14S,17R)-11,14-dihydroxy-10,13-dimethyl-12-oxo-17-(2-oxo-2H-pyran-5-yl)hexadecahydro-1H-cyclopenta[a]phenanthren-3-yl) 2-amino-3-phenylpropanoate formation at 40 umol/L after 6 hrs in presence of FAP-alpha inhibitor talabostat by UPLC-MS/MS analysis. Particulars: 40 µM. Put shortly:
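Prodrug at 40 μmol/L incubated with rhFAPα at 0.45 μg/mL in 0.2 mL buffer at 37 °C for 6 h, with bufalin at 2 μmol/L as internal standard. Stopped with acetonitrile and spun at 18 000g for 15 min. Released active form measured by UPLC-MS/MS via peak-area ratio against a standard curve of 0.625–40 μmol/L.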

In data set [4] the target is T1, Prolyl endopeptidase FAP. The data set can be described thus: Prodrug activation assessed as recombinant human FAP-alpha mediated (S)-((3S,5R,8R,9S,10S,11S,13R,14S,17R)-11,14-dihydroxy-10,13-dimethyl-12-oxo-17-(2-oxo-2H-pyran-5-yl)hexadecahydro-1H-cyclopenta[a]phenanthren-3-yl) 2-amino-3-phenylpropanoate by measuring concentration of test compound gives half-maximal activity formation after 90 mins by UPLC-MS/MS analysis. Particulars: 1.5 h. Put shortly: as §1

The target in data set [5] is T1, Prolyl endopeptidase FAP. The data set can be described thus: Prodrug activation assessed as recombinant human FAP-alpha mediated (S)-((3S,5R,8R,9S,10S,11S,13R,14S,17R)-11,14-dihydroxy-10,13-dimethyl-12-oxo-17-(2-oxo-2H-pyran-5-yl)hexadecahydro-1H-cyclopenta[a]phenanthren-3-yl) 2-amino-3-phenylpropanoate formation by measuring intrinsic clearance after 90 mins by UPLC-MS/MS analysis. Particulars: 1.5 h. A digest of the protocol: as §1

For data set [6], the target named is T1, Prolyl endopeptidase FAP. The data set can be described thus: Prodrug activation assessed as Vmax for recombinant human FAP-alpha mediated (2S,3S)-((3S,5R,8R,9S,10S,11S,13R,14S,17R)-11,14-dihydroxy-10,13-dimethyl-12-oxo-17-(2-oxo-2H-pyran-5-yl)hexadecahydro-1H-cyclopenta[a]phenanthren-3-yl) 2-amino-3-methylpentanoate formation after 90 mins by UPLC-MS/MS analysis. To be noted: 1.5 h. A digest of the protocol: as §1

Data set [7] concerns the target T1, Prolyl endopeptidase FAP. The data set can be described thus: Prodrug activation assessed as recombinant human FAP-alpha mediated (2S,3S)-((3S,5R,8R,9S,10S,11S,13R,14S,17R)-11,14-dihydroxy-10,13-dimethyl-12-oxo-17-(2-oxo-2H-pyran-5-yl)hexadecahydro-1H-cyclopenta[a]phenanthren-3-yl) 2-amino-3-methylpentanoate formation by measuring intrinsic clearance after 90 mins by UPLC-MS/MS analysis. To be noted: 1.5 h. Put shortly: as §1

Data set [8] concerns the target T1, Prolyl endopeptidase FAP. Description: Prodrug activation assessed as recombinant human FAP-alpha mediated (2S,3S)-((3S,5R,8R,9S,10S,11S,13R,14S,17R)-11,14-dihydroxy-10,13-dimethyl-12-oxo-17-(2-oxo-2H-pyran-5-yl)hexadecahydro-1H-cyclopenta[a]phenanthren-3-yl) 2-amino-3-methylpentanoate by measuring concentration of test compound gives half-maximal activity formation after 90 mins by UPLC-MS/MS analysis. To be noted: 1.5 h. A digest of the protocol: as §1

Data set [9] concerns the target T1, Prolyl endopeptidase FAP. The data set can be described thus: Prodrug activation assessed as recombinant human FAP-alpha mediated (S)-((3S,5R,8R,9S,10S,11S,13R,14S,17R)-11,14-dihydroxy-10,13-dimethyl-12-oxo-17-(2-oxo-2H-pyran-5-yl)hexadecahydro-1H-cyclopenta[a]phenanthren-3-yl) 2-amino-4-methylpentanoate formation by measuring intrinsic clearance after 90 mins by UPLC-MS/MS analysis. Particulars: 1.5 h. Put shortly: as §1

Data set [10] has as its target T1, Prolyl endopeptidase FAP. The data set can be described thus: Prodrug activation assessed as recombinant human FAP-alpha mediated (S)-((3S,5R,8R,9S,10S,11S,13R,14S,17R)-11,14-dihydroxy-10,13-dimethyl-12-oxo-17-(2-oxo-2H-pyran-5-yl)hexadecahydro-1H-cyclopenta[a]phenanthren-3-yl) 2-amino-4-methylpentanoate formation by measuring concentration of test compound gives half-maximal activity after 90 mins by UPLC-MS/MS analysis. Particulars: 1.5 h. A digest of the protocol: as §1

Data set [11] deals with T1, Prolyl endopeptidase FAP. Description: Prodrug activation assessed as Vmax for recombinant human FAP-alpha mediated (S)-((3S,5R,8R,9S,10S,11S,13R,14S,17R)-11,14-dihydroxy-10,13-dimethyl-12-oxo-17-(2-oxo-2H-pyran-5-yl)hexadecahydro-1H-cyclopenta[a]phenanthren-3-yl) 2-amino-4-methylpentanoate formation after 90 mins by UPLC-MS/MS analysis. Particulars: 1.5 h. Put shortly:
as §1

On to `C[C@]12CC[C@H](OC(=O)Cc3ccc(NC(=O)[C@@H]4CCCN4C(=O)CNC(=O)OCc4ccccc4)cc3)C[C@H]1CC[C@@H]1[C@@H]2[C@H](O)C(=O)[C@]2(C)[C@@H](c3ccc(=O)oc3)CC[C@]12O`, for which the CL in data set [1] came out at 7070 µL/min/mg.
As usually defined, the Vmax is the rate approached at saturating substrate. With `C[C@]12CC[C@H](OC(=O)[C@H](Cc3ccccc3)NC(=O)[C@@H]3CCCN3C(=O)CNC(=O)OCc3ccccc3)C[C@H]1CC[C@@H]1[C@@H]2[C@H](O)C(=O)[C@]2(C)[C@@H](c3ccc(=O)oc3)CC[C@]12O`, the Vmax in data set [2] came out at 0.366 µmol/min/mg. Besides, the Drug metabolism entry in data set [3] is reported as “Metabolite_Notdetected”. Moreover, the S50 in data set [4] is 8.64 µmol/L. Moreover, the CL in [5] is 42360 µL/min/mg.
In the case of `CC[C@H](C)[C@H](NC(=O)[C@@H]1CCCN1C(=O)CNC(=O)OCc1ccccc1)C(=O)O[C@H]1CC[C@@]2(C)[C@H](CC[C@@H]3[C@@H]2[C@H](O)C(=O)[C@]2(C)[C@@H](c4ccc(=O)oc4)CC[C@]32O)C1`, in data set [6], the Vmax came to 0.014 µmol/min/mg. In [7], the CL stood at 1590 µL/min/mg. In data set [8], the S50 turned out to be 8.82 µmol/L.
`CC(C)C[C@H](NC(=O)[C@@H]1CCCN1C(=O)CNC(=O)OCc1ccccc1)C(=O)O[C@H]1CC[C@@]2(C)[C@H](CC[C@@H]3[C@@H]2[C@H](O)C(=O)[C@]2(C)[C@@H](c4ccc(=O)oc4)CC[C@]32O)C1`: the CL in data set [9] stood at 3520 µL/min/mg. Also, the S50 in data set [10] came out at 11.92 µmol/L. For the same molecule, the Vmax in data set [11] worked out at 0.042 µmol/min/mg.

For the origin of these results see ChEMBL document CHEMBL4038302, “Fibroblast Activation Protein α Activated Tripeptide Bufadienolide Antitumor Prodrug with Reduced Cardiotoxicity” (J Med Chem, 2017).
